The results in this text go back to ChEMBL document CHEMBL1131828, “Synthesis and biological evaluation of a new class of vaccine adjuvants: aminoalkyl glucosaminide 4-phosphates (AGPs)” (1999).

Holding throughout (format): functional
The species named for experiment [1] is Homo sapiens. Kind of experiment: Relative ex vivo induction of IL1-beta in human whole blood stimulated with 10 ug/mL. Put shortly:
(§1)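 Human whole blood was stimulated with sample, and cell-associated TNF-α and IL-1β were measured by sandwich ELISA. Relative induction below 0.05 was scored as not detected.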

The species named for experiment [2] is Mus musculus. Kind of experiment: Ability to enhance antibody response to tetanus toxoid vaccine, IgG1. An outline of the steps: (§2)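 Mice were immunized with tetanus toxoid in an oil-water emulsion with test article, then boosted 21 days after the primary dose. Serum was taken 14 days after the second injection and assayed by ELISA. Values are test titers divided by the titer of controls given oil-water vehicle with tetanus toxoid only.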

For experiment [3], the species on record is Mus musculus. Kind of experiment: Ability to enhance antibody response to tetanus toxoid vaccine, total Immunoglobulin (Ig). An outline of the steps: as §2
The species entered for experiment [4] is Mus musculus. Kind of experiment: Half-maximal response in vitro using peritoneal exudate cells from Propionibacterium acnes-primed mice. The note with it: read-out: ED50 (the source's name).
Another experiment is filed under the species Oryctolagus cuniculus. Kind of experiment: Minimum pyrogenic dose was determined for Febrile response in a standard 3-rabbit USP pyrogen test by injecting compound in the marginal ear vein. An outline of the steps: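 Test article dissolved in EtOH, then diluted with D5W to the desired concentrations just before injection. The minimal pyrogenic dose is the dose at which the summed temperature rise over the three rabbits reaches at least 1.2 °C.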

Experiment [5] is filed under the species Mus musculus. Kind of experiment: Ability to enhance antibody response to tetanus toxoid vaccine, IgG2a. Put shortly:
as §2

Experiment [6] is filed under the species Homo sapiens. Kind of experiment: Relative ex vivo induction of TNF-alpha in human whole blood stimulated with 10 ug/mL. Put shortly:
as §1

Experiment [7] is filed under the species Mus musculus. The experiment can be described thus: Ability to enhance antibody response to tetanus toxoid vaccine, IgG2b. Put shortly:
as §2

The species entered for experiment [8] is Mus musculus. Kind of experiment: Percent of cytotoxicity was determined for augment vaccine-induced CTL's against EG.7-ova target cells in two separate murine models. An outline of the steps: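 C57BL/6 (H-2b) mice, 6 per group, were immunized on days 0 and 14 with a 2.5% oil-water emulsion containing 25 µg ovalbumin plus test article. On day 21, spleens were tested for ovalbumin-specific CTL against 51Cr-labeled E.G7-ova target cells, an ovalbumin-transfected line. Read-out was percent specific lysis.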

Values after ≈ are worked out from the molar mass of the structure shown.

For the compound `CCCCCCCCCCC[C@H](CC(=O)N[C@@H](CO[C@@H]1OC(CO)[C@H](OP(=O)(O)O)C(OC(=O)C[C@@H](CCCCCCCCCCC)OC(=O)CCCCCCCCC)[C@@H]1NC(=O)C[C@@H](CCCCCCCCCCC)OC(=O)CCCCCCCCC)C(=O)O)OC(=O)CCCCCCCCC` (stereo partly specified), the Cytokine induction in the experiment filed under Homo sapiens [1] is reported as 23; in the experiment listed under Homo sapiens [6], over 6. In addition, the Response turned out to be 4.2 in the experiment filed under Mus musculus [2], 18.9 in the experiment listed under Mus musculus [3], 6.8 in the experiment listed under Mus musculus [5] and 2.8 in the experiment listed under Mus musculus [7]. The EC50 in the experiment listed under Mus musculus [4] is 0.06 ng/mL (≈ 0.0403 nM). This compound came in with a Dose in the experiment listed under Oryctolagus cuniculus of under 0.06 µg/kg. This compound registered a Cytotoxicity in the experiment filed under Mus musculus [8] of 58%.
Turning to `CCCCCCCCCCCCCC(=O)O[C@H](CCCCCCCCCCC)CC(=O)NC(CO[C@@H]1OC(CO)[C@H](OP(=O)(O)O)C(OC(=O)C[C@@H](CCCCCCCCCCC)OC(=O)CCCCCCCCCCCCC)[C@@H]1NC(=O)C[C@@H](CCCCCCCCCCC)OC(=O)CCCCCCCCCCCCC)C(=O)O` (stereo partly specified), the Cytokine induction in the experiment filed under Homo sapiens [1] is 4.8; in the experiment listed under Homo sapiens [6] it was 1.7. In addition, the Response in the experiment filed under Mus musculus [2] came to 1.9; in the experiment filed under Mus musculus [3], 3.6; in the experiment listed under Mus musculus [5], 2.1; in the experiment filed under Mus musculus [7] it was 0.9. Moreover, in the experiment listed under Mus musculus [4], the EC50 was found to be 3 ng/mL (≈ 1.81 nM). The Dose in the experiment listed under Oryctolagus cuniculus came out at 0.6 µg/kg. The compound further returned a Cytotoxicity in the experiment filed under Mus musculus [8] of 14%.
Regarding `CCCCCCCCCCCCCC(=O)O[C@H](CCCCCCCCCCC)CC(=O)NCCCO[C@@H]1OC(CO)[C@H](OP(=O)(O)O)C(OC(=O)C[C@@H](CCCCCCCCCCC)OC(=O)CCCCCCCCCCCCC)[C@@H]1NC(=O)C[C@@H](CCCCCCCCCCC)OC(=O)CCCCCCCCCCCCC` (stereo partly specified), the Cytokine induction came out at 3.5 in the experiment listed under Homo sapiens [1] and 2.3 in the experiment listed under Homo sapiens [6]. Moreover, the Response is 2.2 in the experiment filed under Mus musculus [2], 4.7 in the experiment listed under Mus musculus [3], 5.8 in the experiment filed under Mus musculus [5] and 6.1 in the experiment listed under Mus musculus [7]. In addition, the EC50 in the experiment listed under Mus musculus [4] is 8 ng/mL (≈ 4.92 nM). The Dose in the experiment filed under Oryctolagus cuniculus was 10 µg/kg. In addition, in the experiment listed under Mus musculus [8], the Cytotoxicity turned out to be 38%.
For the compound `CCCCCCCCCCC[C@H](CC(=O)NC(CO[C@@H]1OC(CO)[C@H](OP(=O)(O)O)C(OC(=O)C[C@@H](CCCCCCCCCCC)OC(=O)CCCCCCCCC)[C@@H]1NC(=O)C[C@@H](CCCCCCCCCCC)OC(=O)CCCCCCCCC)C(N)=O)OC(=O)CCCCCCCCC` (stereo partly specified), the Cytokine induction in the experiment filed under Homo sapiens [1] came out at 6.2; in the experiment listed under Homo sapiens [6], 3.5. In addition, the Response in the experiment filed under Mus musculus [2] is given as 2.6; in the experiment listed under Mus musculus [3] it was 8.9; in the experiment listed under Mus musculus [5], 1.7; in the experiment filed under Mus musculus [7], 3.3. Also, in the experiment listed under Mus musculus [4], the EC50 stood at 0.3 ng/mL (≈ 0.202 nM). Also, in the experiment listed under Oryctolagus cuniculus, the Dose is 10 µg/kg. This compound displayed a Cytotoxicity in the experiment listed under Mus musculus [8] of 65%.
